# Activity calls are given as the source filed them. The calls are words filed in the database; no cut-off is given here.
# Legend:
# C2C12 [1] = test: Induction of 2-deoxy-[3H]-glucose uptake in mouse C2C12 cells at 30 uM after 2 hrs by liquid scintillation counting analysis; format: functional, cell-based
# Procedure, shortened: (§1)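 C2C12 myoblasts grown in DMEM/10% FBS, differentiated at confluence in 1% FBS DMEM to day 4. Myotubes serum-starved 3 h (0.2% BSA), 1 h in KRPH buffer pH 7.4, then compound (0.1% DMSO) for 2 h. Uptake of 0.5 μCi/mL 2-deoxy-[3H]-glucose plus 100 μM 2-deoxy-D-glucose for 10 min. Ice-cold PBS wash, SDS/NaOH lysis, scintillation counting normalized to protein. Three independent experiments in triplicate, mean ± SEM.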
# C2C12 [2] = test: Potentiation of insulin-induced 2-deoxy-[3H]-glucose uptake in mouse C2C12 cells at 30 uM preincubated with cells followed by insulin induction for 30 mins by liquid scintillation counting analysis relative to control; format: functional
# Procedure, shortened: (§2)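 Differentiated C2C12 myotubes, serum-starved 3 h then 1 h in KRPH buffer pH 7.4, given compound (0.1% DMSO), then 100 nM insulin for 30 min. 2-Deoxy-[3H]-glucose (0.5 μCi/mL) with 100 μM 2-deoxy-D-glucose taken up for 10 min. Cells washed in cold PBS, lysed in 0.1% SDS/0.5 M NaOH, scintillation counted and normalized to total protein. Mean ± SEM, three experiments in triplicate.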
# [3] = target: T1, Tyrosine-protein phosphatase non-receptor type 1 (Homo sapiens, UniProt P18031); test: Inhibition of PTP1B (unknown origin) using p-nitrophenyl phosphate as substrate after 30 mins
# T1 sequence (P18031 whole entry): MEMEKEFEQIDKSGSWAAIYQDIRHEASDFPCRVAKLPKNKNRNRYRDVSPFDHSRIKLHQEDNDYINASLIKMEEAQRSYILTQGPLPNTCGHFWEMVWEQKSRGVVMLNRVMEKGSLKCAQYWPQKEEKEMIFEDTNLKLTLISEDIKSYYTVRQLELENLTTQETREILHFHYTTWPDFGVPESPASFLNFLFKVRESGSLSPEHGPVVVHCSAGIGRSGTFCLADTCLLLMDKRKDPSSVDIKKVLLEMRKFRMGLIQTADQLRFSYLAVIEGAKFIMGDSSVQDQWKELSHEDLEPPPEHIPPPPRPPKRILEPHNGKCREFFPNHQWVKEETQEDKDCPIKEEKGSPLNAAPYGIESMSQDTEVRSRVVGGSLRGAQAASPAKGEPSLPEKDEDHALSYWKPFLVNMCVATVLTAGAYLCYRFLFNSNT
# Procedure, shortened: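 PTP1B (source not stated) 0.05−0.1 μg with 2 mM p-nitrophenyl phosphate in 50 mM citrate pH 6.0, 0.1 M NaCl, 1 mM EDTA, 1 mM dithiothreitol, ± test compound; 37 °C for 30 min, quenched with 10 M NaOH; p-nitrophenol read at 405 nm; IC50 determined.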
# C2C12 [4] = test: Potentiation of insulin-induced 2-deoxy-[3H]-glucose uptake in mouse C2C12 cells at 10 uM preincubated with cells followed by insulin induction for 30 mins by liquid scintillation counting analysis relative to control; format: functional; procedure, shortened: as §2
# C2C12 [5] = test: Induction of 2-deoxy-[3H]-glucose uptake in mouse C2C12 cells at 10 uM after 2 hrs by liquid scintillation counting analysis relative to control; format: functional; procedure, shortened: as §1
# C2C12 [6] = test: Potentiation of insulin-induced 2-deoxy-[3H]-glucose uptake in mouse C2C12 cells at 5 uM preincubated with cells followed by insulin induction for 30 mins by liquid scintillation counting analysis; format: functional, cell-based; procedure, shortened: as §2
# C2C12 [7] = test: Induction of 2-deoxy-[3H]-glucose uptake in mouse C2C12 cells at 5 uM after 2 hrs by liquid scintillation counting analysis; format: functional, cell-based; procedure, shortened: as §1
Structure (SMILES),IC50 [3] [µM],Activity (C2C12 [4]) [%],Activity (C2C12 [5]) [%],also measured
CN(CCOc1ccc(CC2SC(=O)NC2=O)cc1)c1ccccn1 (stereo not drawn) [ROSIGLITAZONE],,,,Activity (C2C12 [1]): Active; Activity (C2C12 [2]): 47.3%
C[C@@H]1CN[C@H]2[C@@H](C)[C@@]3(CC[C@@H]4C(=C[C@H]5[C@H]4CC=C4C[C@@H](O)CC[C@@]45C)[C@@]3(C)O)O[C@@H]2C1,> 30,,,
CC(=O)O[C@H]1CC[C@@]2(C)C(=CC[C@H]3c4ccc([C@H](C)[C@@H]5NC[C@@H](C)C[C@H]5O)c(C)c4C[C@@H]32)C1,4.7,56,24.8,
CC1=C2C(=O)[C@H]3[C@@H](CC[C@@H]4C[C@@H](O)C[C@@H](O)[C@@]43C)[C@@H]2CC[C@]12O[C@@H]1C[C@H](C)CN[C@H]1[C@H]2C,> 30,,,
C[C@H]1CC[C@@H]2N(C1)C[C@H]1[C@@H]3C[C@H]4[C@@H](CC=C5C[C@@H](OC=O)CC[C@@]54C)[C@@H]3C[C@H](O)[C@@H]1[C@]2(C)O,> 30,,,
CC1=C2C(=O)[C@H]3[C@@H](CC=C4C[C@@H](OC=O)CC[C@@]43C)[C@@H]2CC[C@]12O[C@@H]1C[C@H](C)CN[C@H]1[C@H]2C,11.3,49.9,15,Activity (C2C12 [6]): Active; Activity (C2C12 [7]): Active
